CSN deneddyl inh: CSN deneddylation inhibition; Q92905; inhibition, % at 12.5 µM; 0.38% of 360,000 active; Purified CSN, SCF-Nedd8-OG deneddylation, fluorescence polarization;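 active means pattern-corrected inhibition above about 35%, with an unprinted fluorescence ratio check between 0.5 and 1.5, limit read from the data, passing the limit was not always enough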
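Assay system: Purified human Csn5 enzyme expressed in HEK293T cells | Amount: Enzyme 0.24 nM | Measured by: Fluorescence polarization readout | Medium: Tris/NaCl/DTT buffer, pH 7.5 | Compound dosing: One concentration, 12.5 µM, 0.25% DMSO | Times: 90 min incubation of compound, enzyme and substrate at room temperature | Control set: no-enzyme wells high, enzyme-with-substrate wells low | Read-out: % inhibition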
STEP inh: inhibitors of human striatal-enriched phosphatase STEP | AID 588621 | 0.25% of 360,000 active | inhibition, % at 20 µM | P54829 | recombinant STEP, OMFP fluorogenic substrate, fluorescence;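 active means inhibition at 20 µM, scaled per plate between control wells, above about 37%, limit read from the data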
Target sequence (P54829 whole entry, looked up): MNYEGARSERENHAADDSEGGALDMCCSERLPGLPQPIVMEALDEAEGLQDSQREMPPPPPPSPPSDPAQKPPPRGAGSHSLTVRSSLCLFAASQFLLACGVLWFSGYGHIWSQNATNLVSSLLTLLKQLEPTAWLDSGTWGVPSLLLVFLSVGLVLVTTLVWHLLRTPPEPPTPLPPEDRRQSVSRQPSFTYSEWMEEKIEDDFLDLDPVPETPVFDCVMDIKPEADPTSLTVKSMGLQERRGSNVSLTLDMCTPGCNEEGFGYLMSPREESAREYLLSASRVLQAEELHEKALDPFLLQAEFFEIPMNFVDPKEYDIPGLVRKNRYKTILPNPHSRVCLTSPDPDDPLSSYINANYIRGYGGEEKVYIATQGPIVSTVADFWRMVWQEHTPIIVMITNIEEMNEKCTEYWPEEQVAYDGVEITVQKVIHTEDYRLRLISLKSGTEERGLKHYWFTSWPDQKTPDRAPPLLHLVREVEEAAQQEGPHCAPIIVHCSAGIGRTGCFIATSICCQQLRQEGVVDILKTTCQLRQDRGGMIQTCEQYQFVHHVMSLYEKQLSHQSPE
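material = STEP tyrosine phosphatase | reagent = fluorogenic phosphatase substrate OMFP at 25 µM final | doses = single compound dose of 20 µM, 1% DMSO final | schedule = 20 min reaction, room temperature, in the dark | measured by = fluorescence, 480/540 nm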
DNMT1 block: inhibitors of human DNMT1. DNMT1 molecular beacon, Hinp1I cleavage, fluorescence. inhibition (reported as % activation of signal), % at 10 µM. 0.83% of 360,000 active
LMPTP block: blocks human LMPTP phosphatase; P24666; recombinant LMPTP-A, OMFP fluorogenic substrate, fluorescence intensity; inhibition, % at 20 µM; 0.22% of 360,000 active; AID 651560;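 active means compounds that cut the enzyme signal by at least half of the control window in the single-dose screen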
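Assay system: LMPTP-A phosphatase enzyme | Input: 0.625 nM enzyme | Also added: Fluorogenic phosphatase substrate OMFP at 400 µM final | Compound dosing: One test concentration per compound, 20 µM, with 3% DMSO overall | Schedule: 50 min enzyme reaction at room temperature, protected from light | Signal: Fluorescence intensity | Benchmarks: no-enzyme and uninhibited controls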
Scp1 inh: Scp-1 (human) phosphatase inhibition; 0.88% of 340,000 active; Recombinant Scp1, phosphopeptide, malachite green phosphate absorbance; inhibition, % at 20 µM; AID 493091; Q9GZU7;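 active means inhibition above about 50% at 20 µM, limit read from the data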
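Material: truncated SCP-1 phosphatase (76-261aa) / Buffer or medium: 50 mM Tris acetate pH 5.5, 0.005% Tween-20, 10 mM MgCl2 / Compound dosing: one concentration, 20 µM, with 1.0% DMSO / Incubation: 45 min room-temperature reaction, 5 min colour, 30 min stabiliser / Detection: colorimetric free-phosphate detection, absorbance 630 nm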
SUMO1-SIM PPI: alters human SUMO1 binding to SIM partners | SUMO1 binding to a labelled peptide, TR-FRET, 1 h | inhibition, % at 20 µM | 0.33% of 360,000 active | AID 602429; in the data active means inhibition above about 37%
Target sequence (P63165 whole entry, looked up): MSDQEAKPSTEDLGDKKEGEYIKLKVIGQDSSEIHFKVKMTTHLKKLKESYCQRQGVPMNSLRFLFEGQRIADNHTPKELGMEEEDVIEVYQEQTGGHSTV
CSN5 deneddyl: Csn5 (human) deneddylation inhibition, single-concentration validation | inhibition, % at 16.6 µM | AID 720654 | shares compounds with CSN deneddyl inh | Csn5 deneddylation of SCF-Nedd8OG, fluorescence polarization, 90 min | 62% of 540 active
MMP-2 counter: blocks human MMP-2 in a CSN deneddylation counter-screen; shares compounds with CSN deneddyl inh; recombinant MMP-2, FRET substrate fluorescence, 60 min; inhibition, % at 16.6 µM; 33% of 540 active; AID 720655;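 active means corrected plate-normalized z-score of 5 or more, or -5 or less, or inhibition of 15% or more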
Thrombin cntr: counter-screen for CSN deneddylation inhibitors: bovine thrombin inhibition; inhibition, % at 16.6 µM; AID 720656; shares compounds with CSN deneddyl inh; 49% of 540 active; bovine thrombin cleavage of Ub4-pepOG, fluorescence polarization;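 active means inhibition at or above a set limit, with a fluorescence interference ratio between 0.5 and a set maximum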
Large screens that a line does not name were inactive (follow-up assays come after a bar, where shown). This is a sample that favours compounds with a hit; in the whole collection about 1.9% have one here. Unless noted, no stated cut-off is given here; in the data, active means inhibition above about 50%; inactive means the rest.

COc1ccc(Cl)cc1C(=O)NCCN(C)C	none
CCOC(=O)C1=NN(C(=O)Cc2ccccc2)C(O)(C(C)(C)C)C1 (stereo not drawn)	none
COc1cccc(OC)c1OC(=O)c1ccccc1	none
O=[N+]([O-])c1ccc(-c2ccc(/C=N/Nc3nc(N4CCCC4)nc(N4CCCC4)n3)o2)cc1	none
O=C(Nc1ccc(C2=NCCN2)cc1)c1ccc(C(=O)Nc2ccc(C3=NCCN3)cc2)c([N+](=O)[O-])c1	CSN deneddyl inh 117.2, LMPTP block 82.4, SUMO1-SIM PPI 96.0 | CSN5 deneddyl inactive | MMP-2 counter 86.2 | Thrombin cntr inactive
CN(C)c1ccc(/C=C2/C[N+](C)(C)C/C(=C/c3ccc(N(C)C)cc3)C2=O)cc1	CSN deneddyl inh 93.8 | CSN5 deneddyl inactive | MMP-2 counter -40.7 | Thrombin cntr 113.6
Cn1c(=O)c2c(SCCN3CCOCC3)nc(C3CCCC3)nc2n(C)c1=O	none
O=C1/C(=C/c2ccc(O)cc2)SC(=S)N1CC1CCCO1 (stereo not drawn)	CSN deneddyl inh 93.8 | CSN5 deneddyl inactive | MMP-2 counter inactive | Thrombin cntr inactive
O=C(NCc1ccccc1C(F)(F)F)c1cccc2c1C(=O)c1ccc(N3CCC(N4CCCCC4)CC3)cc1S2(=O)=O	CSN deneddyl inh 142.6, SUMO1-SIM PPI 49.8 (no result: Scp1 inh) | CSN5 deneddyl inactive | MMP-2 counter -45.3 | Thrombin cntr 45.7
NS(=O)(=O)c1ccc(-c2ccc(/C=C3\SC(=S)N(C4CCS(=O)(=O)C4)C3=O)o2)cc1 (stereo not drawn)	CSN deneddyl inh 69.7 | CSN5 deneddyl 87.1 | MMP-2 counter -46.1 | Thrombin cntr inactive
CCN1C(c2ccccc2)=C(c2ccccc2)S/C1=C\C=C1/SC(=S)N(C)C1=O	none
CSCCC(NS(=O)(=O)c1ccccc1F)C(=O)NCc1cccnc1 (stereo not drawn)	none
CCCC(C)NC(=O)COC(=O)c1cc(Br)c(Br)s1 (stereo not drawn)	none
Oc1c(Cl)cc(CN2CCOCC2)c2cccnc12	none
Cc1cc(/C=C2\SC(=S)NC2=O)c(C)n1-c1ccccc1	CSN deneddyl inh 39.8 | CSN5 deneddyl 61.4 | MMP-2 counter 22.8 | Thrombin cntr 30.9
CCN1/C(=C/c2ccc3cc(C)ccc3[n+]2C)Sc2ccc3sccc3c21	CSN deneddyl inh 137.2, LMPTP block 76.9 | CSN5 deneddyl inactive | MMP-2 counter inactive | Thrombin cntr 67.2
CCC(C)Cn1c(C(C)O)nc2ccccc21 (stereo not drawn)	none
CCCCN(C)CC(O)Cn1cc(/C=C/C(=O)c2cccs2)c2ccccc21 (stereo not drawn)	CSN deneddyl inh 41.2 | CSN5 deneddyl 67.4 | MMP-2 counter inactive | Thrombin cntr 32.0
Cc1ccc(C2=NN(S(=O)(=O)c3ccccc3)C(c3ccccc3O)C2)cc1 (stereo not drawn)	CSN deneddyl inh 60.7 | CSN5 deneddyl 56.8 | MMP-2 counter inactive | Thrombin cntr 55.7
COc1ccc(/C=C/C(=O)NCCSCc2ccco2)cc1	none
O=C1C(=O)c2ccc(-c3ccccc3)cc2-c2ccccc21	CSN deneddyl inh 56.9, DNMT1 block 106.1, SUMO1-SIM PPI 41.3 | CSN5 deneddyl inactive | MMP-2 counter inactive | Thrombin cntr inactive
O=C1Nc2ccc(Br)cc2C12NNc1ccccc1O2 (stereo not drawn)	CSN deneddyl inh 52.2 | CSN5 deneddyl 128.6 | MMP-2 counter inactive | Thrombin cntr 17.2
O=C1c2ccc(-c3ccc(F)cc3OCc3ccccc3)cc2S(=O)(=O)c2cccc(C(=O)N3CCCC3)c21	none
CCCN1CCN(CCCNC(=O)c2ccc(CS(=O)c3ccccc3C)o2)CC1 (stereo not drawn)	none
O=C1NC(=S)S/C1=C\c1cc(Cl)cc(Cl)c1O	CSN deneddyl inh 45.0 | CSN5 deneddyl 54.3 | MMP-2 counter inactive | Thrombin cntr 56.3
CCn1cc(C(=O)O)c(=O)c2cnc(N3CCN(C(=S)Nc4ccc(F)cc4)CC3)nc21	none (no result: CSN deneddyl inh, STEP inh, DNMT1 block, LMPTP block, SUMO1-SIM PPI)
Cc1ccc2c(N)c(C)ccc2c1	none
Cc1cc(/C=C2\SC(=S)NC2=O)c(C)n1-c1ccc(O)cc1	CSN deneddyl inh 59.7 | CSN5 deneddyl 50.1 | MMP-2 counter 28.5 | Thrombin cntr 50.4
COc1ccc(Cl)cc1NC(=O)COC(=O)C1CCCCC1	none
CCN1/C(=C/c2ccc3cc(C)ccc3[n+]2CC)Sc2cc(C)ccc21	CSN deneddyl inh 56.0, LMPTP block 49.5 | CSN5 deneddyl 60.4 | MMP-2 counter inactive | Thrombin cntr inactive
CC1(OC(=O)C2CCCC2)C(=O)C=C2C=C(c3ccsc3)N(CCCCO)C=C2C1=O (stereo not drawn)	none
COc1ccc(/C=C2\C(=O)NC(=S)N2C(=O)c2ccc(F)cc2)cc1	CSN deneddyl inh 65.0 | MMP-2 counter -38.4 | Thrombin cntr inactive
CN(C)c1ccc(/C=C/c2ccc3ccccc3n2)cc1	CSN deneddyl inh 50.1 | CSN5 deneddyl 87.8 | MMP-2 counter inactive | Thrombin cntr 17.1
COC(=O)c1cc(C)nc2c1C(=O)C(=O)C=C2N1CCOCC1	CSN deneddyl inh 45.2, DNMT1 block 96.6, SUMO1-SIM PPI 78.9 | CSN5 deneddyl inactive | MMP-2 counter inactive | Thrombin cntr inactive
COC(=O)C(C)NC(=O)C12CC3CC(C1)CC(c1ccc(C)cc1)(C3)C2 (stereo not drawn)	none
CCc1ccc(N=C2NC(=O)/C(=C/c3cc(Br)c(OCC(=O)O)c(OC)c3)S2)cc1	CSN deneddyl inh 47.1, STEP inh 97.3, LMPTP block 59.1 | CSN5 deneddyl 76.6 | MMP-2 counter inactive | Thrombin cntr inactive
O=C(c1ccc(F)cc1)C1CCN(C(=O)c2ccc(Cl)cc2)CC1	none
Nc1ccc2c(c1)C(=O)C(=O)c1ccccc1-2	CSN deneddyl inh 50.8, STEP inh 58.7, DNMT1 block 120.0, SUMO1-SIM PPI 48.0 | MMP-2 counter inactive | Thrombin cntr inactive
O=C(C(=O)N1CCN(C(=O)OCc2ccccc2)CC1)c1cccnc1	none (no result: STEP inh, DNMT1 block, Scp1 inh)

Bioassay records as filed in PubChem BioAssay.
